Measurements from ChEMBL document CHEMBL1240416, “Synthesis, structure and DNA cleavage studies of coumarin analogues of tetrahydroisoquinoline and protoberberine alkaloids” (Eur J Med Chem, 2010).
Activity calls are given as the source filed them. The rule behind the calls is not given here.

Assays:
Type in all cases: nucleic-acid assay
Nucleic Acid [1] = experiment: Induction of Aspergillus niger DNA cleavage after 2 hrs by agarose gel electrophoresis
Summary of the method: (§1)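 Genomic DNA was isolated from cultures grown at 37 °C (E. coli and S. aureus in nutrient broth for 24 h; A. niger in potato dextrose broth for 48 h). Extraction used Tris/EDTA/SDS lysis, phenol at 55 °C, chloroform:isoamyl alcohol and ethanol precipitation. DNA was incubated 2 h at 37 °C with compound from a 1 mg/mL DMF stock, then run on agarose in TAE at 50 V for about 30 min against marker and untreated-DNA lanes.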

Nucleic Acid [2] = experiment: Induction of Escherichia coli ATCC 35218 DNA cleavage after 2 hrs by agarose gel electrophoresis; summary of the method: as §1
Nucleic Acid [3] = experiment: Induction of Staphylococcus aureus 6538 DNA cleavage after 2 hrs by agarose gel electrophoresis; summary of the method: as §1

SMILES | Activity (Nucleic Acid [1]) | Activity (Nucleic Acid [2]) | Activity (Nucleic Acid [3])
COc1cc2c(cc1OC)C1Cc3c(c(=O)oc4ccc(C)cc34)CN1CC2 (stereo unspecified) | inactive | inactive | inactive
Cc1ccc2c3c(c(=O)oc2c1)CN1CCc2ccccc2C1C3 (stereo unspecified) | inactive | inactive | inactive
COc1cc2c(cc1OC)C1Cc3c(c(=O)oc4c3ccc3ccccc34)CN1CC2 (stereo unspecified) | Active | inactive | Active
COc1cc2c(cc1OC)C(Cc1cc(=O)oc3c1ccc1ccccc13)NCC2 (stereo unspecified) | Active | inactive | Active
Cc1ccc2c(CC3NCCc4ccccc43)cc(=O)oc2c1 (stereo unspecified) | inactive | inactive | inactive
COc1cc2c(cc1OC)C(Cc1cc(=O)oc3cc(C)ccc13)NCC2 (stereo unspecified) | inactive | inactive | inactive
O=c1cc(CC2NCCc3ccccc32)c2ccc3ccccc3c2o1 (stereo unspecified) | Active | inactive | Active
Cc1ccc2oc(=O)c3c(c2c1)CC1c2ccccc2CCN1C3 (stereo unspecified) | inactive | inactive | inactive
Cc1ccc2oc(=O)cc(CC3NCCc4ccccc43)c2c1 (stereo unspecified) | inactive | inactive | inactive
COc1cc2c(cc1OC)C(Cc1cc(=O)oc3ccc(C)cc13)NCC2 (stereo unspecified) | inactive | inactive | inactive
O=c1oc2c(ccc3ccccc32)c2c1CN1CCc3ccccc3C1C2 (stereo unspecified) | Active | inactive | Active
COc1cc2c(cc1OC)C1Cc3c(c(=O)oc4cc(C)ccc34)CN1CC2 (stereo unspecified) | inactive | inactive | inactive
